T cruzi growth-1 = T. cruzi intracellular proliferation inhibitors, primary screen, cell-based, beta-gal Tulahuen parasites, NIH3T3 host, luminescence; hit rate 5.9% among 77,000; inhibition, % at 8.34 µM; T. cruzi beta-gal in NIH3T3, GalScreen luminescence, 90 h; AID 624255, 2012;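 active = mean inhibition above about 93%, with at least 55% of replicates each passing it, limit read from the data, passing the limit was not always enough; inconclusive = only one of those two conditions holds; inactive = neither condition holds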
IDH1 R132H inh = inhibitors of IDH1 R132H reductase, primary screen, biochemical, plate reader, single point. Isocitrate dehydrogenase [NADP] cytoplasmic (Homo sapiens), O75874. diaphorase/resazurin fluorescence, 60 min. inhibition, % at 10 µM. hit rate 0.18% among 70,000. AID 624101, 2012; in the data active = inhibition above about 34%; inconclusive = no clear call, values can overlap the other calls; inactive = below about 11%;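 note: 0% = DMSO and 100% = no enzyme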
Target sequence (O75874 whole entry R132H): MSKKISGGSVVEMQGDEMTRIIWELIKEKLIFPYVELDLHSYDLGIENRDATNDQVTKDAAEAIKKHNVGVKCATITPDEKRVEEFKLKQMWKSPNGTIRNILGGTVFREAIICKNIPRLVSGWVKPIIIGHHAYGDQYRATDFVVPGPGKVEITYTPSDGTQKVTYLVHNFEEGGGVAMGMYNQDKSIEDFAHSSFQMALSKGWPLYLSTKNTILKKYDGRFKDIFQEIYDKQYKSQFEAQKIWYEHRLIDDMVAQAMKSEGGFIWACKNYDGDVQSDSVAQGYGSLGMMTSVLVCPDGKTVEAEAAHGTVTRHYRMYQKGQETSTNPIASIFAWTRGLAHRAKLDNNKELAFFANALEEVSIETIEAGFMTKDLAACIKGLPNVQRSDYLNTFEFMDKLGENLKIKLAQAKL
GASC1 inh = inhibitors of GASC-1 (KDM4C) histone demethylase, primary screen, biochemical, single concentration HTS; AID 720574, 2013; GST-KDM4C 2-372, H3K9me3 peptide, LANCE TR-FRET; hit rate 0.15% among 96,000; inhibition, % at 12.5 µM; Lysine-specific demethylase 4C (Homo sapiens), Q9H3R0;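 active = mean replicate inhibition above about 25%, with at least 55% of replicates also reaching it, limit read from the data, passing the limit was not always enough; inconclusive = only one of those two conditions met; inactive = neither condition met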
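Material: GST-tagged GASC-1 (JMJD2C) catalytic fragment, aa 2-372. Input: enzyme final amount 10 nM. Medium: HEPES buffer, pH 7.5, plus ascorbate. Reagent: H3K9me3 peptide substrate, Fe(II), 2-oxoglutarate. Doses: single dose. Times: reaction 30 min RT, detection step 1 h RT. Measured by: LANCE TR-FRET. Evaluation: Fall in 671/618 emission ratio as inhibition.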
T cruzi growth-2 = T. cruzi intracellular proliferation inhibitors, confirmation, cell-based, NIH3T3 host, beta-gal parasite, luminescence, cherry-pick; T. cruzi beta-gal in NIH3T3, GalScreen luminescence, 90 h; hit rate 72% among 5,600; inhibition, % at 8.35 µM; shares compounds with T cruzi growth-1;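 active = mean replicate inhibition above about 95% and at least 55% of replicates individually reaching it, limit read from the data; inconclusive = only one of the two criteria is met; inactive = neither criterion is met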
T cruzi growth-3 = inhibitors of intracellular T. cruzi replication, confirmation, NIH3T3 host cells, beta-gal parasites, cherry-pick, set 2 | shares compounds with T cruzi growth-1 | T. cruzi beta-gal in NIH3T3, GalScreen luminescence, 90 h | inhibition, % at 2.09 µM | hit rate 21% among 5,600 | AID 651740, 2012;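 active = mean inhibition above about 95%, with at least 55% of replicates also reaching it, limit read from the data; inconclusive = meets just one of the two conditions; inactive = meets neither condition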;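 note: plate controls were neutral control median for no effect and positive control median for full effect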
NIH3T3 tox = cytotoxicity in mouse NIH/3T3 fibroblasts, confirmation, cytotoxicity control for T. cruzi proliferation inhibitor project, cell-based, cherry-pick, single point. shares compounds with T cruzi growth-1. NIH/3T3 viability, CellTiter-Glo ATP luminescence, 90 h. cytotoxicity (signal decrease), % at 8.35 µM. hit rate 14% among 5,600;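 active = mean signal decrease across replicates above about 35% based on untreated-well scatter, with enough replicates individually passing, limit read from the data; inconclusive = no rule stated though some were filed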;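 note: 0% = median of neutral control wells and 100% = median of positive control wells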
3T3 cytotox 2 = NIH/3T3 fibroblast cytotoxicity, confirmation, cytotoxicity control, cell-based, cherry-pick, single point, set 2 | shares compounds with T cruzi growth-1 | NIH/3T3 viability, CellTiter-Glo ATP luminescence, 90 h | inhibition, % at 24.9 µM | hit rate 56% among 5,600 | AID 651744, 2012;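 active = mean loss of cell viability signal at or above a set limit, and enough replicates individually reaching it; inconclusive = meets only the mean limit or only the replicate share; inactive = meets neither condition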;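 note: 0% = median of neutral control wells and 100% = median of positive control wells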
* hit, by the source's call. Many of the other results were omitted from the sample, so hits are more common in it than they were.

For CC(C)CC#Cc1ccc2c(c1)O[C@H](CN(C)CC1CCOCC1)[C@H](C)CN([C@@H](C)CO)S2(=O)=O the results were T cruzi growth-1 107 and GASC1 inh 5.
For CC(C)NC(=O)N1CCCCN2[C@H](C1)[C@H](c1ccc(C#Cc3ccccc3)cc1)[C@@H]2CO the results were T cruzi growth-1 82 and GASC1 inh -1.
C/C=C/c1cnc2c(c1)C(=O)N([C@H](C)CO)C[C@H](C)[C@@H](CN(C)Cc1ccccc1F)O2 was read as IDH1 R132H inh -1 and GASC1 inh 1.
For N#C[C@@H]1N[C@H](CO)[C@H]1c1ccc(-c2ccccc2F)cc1 the results were T cruzi growth-1 102*, GASC1 inh 1, T cruzi growth-2 53, T cruzi growth-3 33, NIH3T3 tox -3 and 3T3 cytotox 2 17.
`CCC(=O)N1CCCCN2[C@H](CO)[C@H](c3ccc(/C=C/c4ccccc4)cc3)[C@@H]2C1` gave T cruzi growth-1 113*, GASC1 inh -4, T cruzi growth-2 108*, T cruzi growth-3 82, NIH3T3 tox 48* and 3T3 cytotox 2 45*.
Screening CCCNC(=O)N1[C@H](CN(C)C(C)=O)[C@@H](c2ccc(C3=CCCC3)cc2)[C@@H]1CO returned T cruzi growth-1 inconclusive, GASC1 inh 3, T cruzi growth-2 -9, T cruzi growth-3 -21, NIH3T3 tox -2 and 3T3 cytotox 2 2.
Cc1ccc(S(=O)(=O)Nc2ccc3c(c2)C(=O)N([C@H](C)CO)C[C@@H](C)[C@@H](CN(C)C(=O)Nc2cccc4ccccc24)OCCCC[C@@H](C)O3)cc1 was read as T cruzi growth-1 108*, IDH1 R132H inh 0, GASC1 inh -2, T cruzi growth-2 102*, T cruzi growth-3 102*, NIH3T3 tox 13 and 3T3 cytotox 2 5.
For C[C@H](CO)N1C[C@H](C)[C@@H](CN(C)C(=O)Nc2ccc(C(F)(F)F)cc2)OCCCC[C@H](C)Oc2ccc(NC(=O)CCC(F)(F)F)cc2C1=O the results were T cruzi growth-1 101*, GASC1 inh -1, T cruzi growth-2 108*, T cruzi growth-3 89, NIH3T3 tox -8 and 3T3 cytotox 2 24.
COc1ccc(C#Cc2ccc([C@H]3[C@H]4CN(Cc5ccncc5)CCCCN4[C@H]3CO)cc2)cc1 was read as T cruzi growth-1 50 and GASC1 inh 1.
Screening COc1ccc(S(=O)(=O)N(C)C[C@H]2Oc3cc(C4=CCCC4)ccc3S(=O)(=O)N([C@@H](C)CO)C[C@@H]2C)cc1 returned T cruzi growth-1 57, IDH1 R132H inh 0 and GASC1 inh -1.
`O=C(c1ccncc1)N1CCCCN2[C@@H](CO)[C@H](c3ccc(C#Cc4ccccn4)cc3)[C@@H]2C1` gave T cruzi growth-1 105*, GASC1 inh 1, T cruzi growth-2 inconclusive, T cruzi growth-3 15, NIH3T3 tox 2 and 3T3 cytotox 2 3.
C[C@H](CO)N1C[C@H](C)[C@@H](CN(C)Cc2ccccc2)OCCCC[C@H](C)Oc2ccc(NC(=O)c3ccncc3)cc2C1=O was read as T cruzi growth-1 74 and GASC1 inh -1.
For C[C@H](CO)N1C[C@H](C)[C@@H](CN(C)Cc2ccc(Cl)c(Cl)c2)Oc2ccc(NC(=O)CCCCCC(=O)Nc3ccccc3N)cc2CC1=O the results were IDH1 R132H inh 1 and GASC1 inh 0.
CCC(=O)N1CC[C@@H]2[C@H]1c1cc(-c3ccccc3)ccc1N(C)[C@H]2CO was read as T cruzi growth-1 36 and GASC1 inh 2.
Screening COc1cccc(NC(=O)N(C)C[C@@H]2Oc3ncc(C#Cc4ccc(F)cc4)cc3C(=O)N([C@@H](C)CO)C[C@H]2C)c1 returned T cruzi growth-1 113*, GASC1 inh -2, T cruzi growth-2 112*, T cruzi growth-3 111*, NIH3T3 tox 31 and 3T3 cytotox 2 14.
For C[C@@H]1CN([C@H](C)CO)C(=O)c2c(c3ccccc3n2C)-c2ccccc2CO[C@@H]1CN(C)S(=O)(=O)c1cn(C)cn1 the results were T cruzi growth-1 90 and GASC1 inh -2.
For O=C(C[C@@H]1CC[C@@H]2[C@H](COC[C@@H](O)CN2C(=O)Nc2ccc(Cl)c(Cl)c2)O1)NCc1ccccc1 the results were T cruzi growth-1 60 and GASC1 inh 0.
Screening C[C@@H]1CCCCO[C@H](CN(C)S(=O)(=O)c2ccc(Cl)cc2)[C@H](C)CN([C@@H](C)CO)C(=O)c2cc(NS(=O)(=O)c3ccccc3)ccc2O1 returned GASC1 inh 0.
`C[C@@H]1CN([C@H](C)CO)S(=O)(=O)c2ccc(C#CCN(C)C)cc2O[C@@H]1CN(C)Cc1ccccc1` gave T cruzi growth-1 59, IDH1 R132H inh 0 and GASC1 inh 7.
`CC(C)CC#Cc1ccc2c(c1)O[C@@H](CN(C)C(=O)CC1CC1)[C@@H](C)CN([C@@H](C)CO)S2(=O)=O` gave IDH1 R132H inh -1 and GASC1 inh -1.
For CC(C)CC#Cc1ccc2c(c1)O[C@@H](CN(C)Cc1ccccc1)[C@@H](C)CN([C@H](C)CO)S2(=O)=O the results were T cruzi growth-1 0, IDH1 R132H inh 5 and GASC1 inh 0.
`C[C@H]1CN([C@@H](C)CO)S(=O)(=O)c2ccc(C#CCN(C)C)cc2O[C@@H]1CN(C)Cc1ccccn1` gave T cruzi growth-1 101*, IDH1 R132H inh 0, GASC1 inh 1, T cruzi growth-2 97*, T cruzi growth-3 99*, NIH3T3 tox 4 and 3T3 cytotox 2 12.
`Cc1ccc(S(=O)(=O)Nc2ccc3c(c2)C(=O)N([C@@H](C)CO)C[C@@H](C)[C@@H](CN(C)C(=O)Nc2cccc4ccccc24)OCCCC[C@@H](C)O3)cc1` gave T cruzi growth-1 94, IDH1 R132H inh 2 and GASC1 inh -2.
C[C@@H]1CN([C@@H](C)CO)S(=O)(=O)c2ccc(C3=CCCCC3)cc2O[C@@H]1CN(C)C(=O)C1CCC1 was read as T cruzi growth-1 48 and GASC1 inh 0.
Screening COc1cc(S(=O)(=O)NCCc2ccccc2)c(OC)cc1Br returned IDH1 R132H inh 1.

Screening data (PubChem)
